Measurements from ChEMBL document CHEMBL1148755, “Structural analogues of smoothened intracellular loops as potent inhibitors of Hedgehog pathway and cancer cell growth” (J Med Chem, 2007).
Activity calls are given as the source filed them. No cut-off for these calls is given here. Square brackets hold non-standard residues; d marks the D form. Peptide text beside a SMILES is read from it. * marks the point of attachment. Palmitoyl = CCCCCCCCCCCCCCCC(=O)*; Nle = CCCC[C@H](N)C(=O)O

Columns and labels:
[1] = test system: SK-MEL-2; assay: Growth inhibition of SK-Mel2 melanoma cells after 48 hrs by MTT assay; type: functional, cell-based, Homo sapiens; settings: Homo sapiens, SK-MEL-2, 48 h
Outline: (§1)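 Cells seeded at 200-400 per well in DMEM with 10% FBS and left to attach for 24 h. The next day, inhibitor in medium at 2× was added in an equal volume, and cells were incubated 48 h in a CO2 incubator. Reference plates were read at time of addition for T0 density. MTT staining was read as absorbance at 544 nm and compared with untreated control cells.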

[2] = test system: MCF7; assay: Growth inhibition of breast cancer MCF7 cells after 48 hrs by MTT assay; type: functional, cell-based; settings: Homo sapiens; outline: as §1

| Compound | IC50 [1] [nM] | Activity [2] |
| --- | --- | --- |
| CCCCCCCCCCCCCCCC(=O)N[C@@H](CC(C)C)C(=O)N[C@H](C(=O)N[C@@H](Cc1ccc(O)cc1)C(=O)N[C@@H](C)C(=O)N[C@@H](Cc1c[nH]c2ccccc12)C(=O)N[C@@H](Cc1cnc[nH]1)C(=O)N[C@H](C(=O)N[C@@H](CO)C(=O)N[C@@H](Cc1ccccc1)C(=O)N[C@@H](CCCCN)C(=O)N[C@@H](C)C(=O)N[C@@H](CC(C)C)C(=O)NCC(=O)N[C@H](C(=O)N[C@H](C(=O)N[C@@H](Cc1ccc(O)cc1)C(=O)N[C@@H](CCC(N)=O)C(=O)N1CCC[C@H]1C(=O)N[C@@H](CC(C)C)C(=O)N[C@@H](CO)C(=O)NCC(=O)N[C@@H](CCCCN)C(=O)N[C@@H](Cc1ccc(O)cc1)C(=O)N[C@@H](CO)C(=O)N[C@@H](Cc1ccc(O)cc1)C(=O)O)[C@@H](C)O)[C@@H](C)O)[C@@H](C)O)[C@@H](C)O (Palmitoyl-LTYAWHTSFKALGTTYQPLSGKYSY-OH) | 450 | Active |
| CCCCCCCCCCCCCCCC(=O)N[C@@H](CCCNC(=N)N)C(=O)NCC(=O)N[C@H](C(=O)N[C@@H](CCSC)C(=O)N[C@H](C(=O)N[C@@H](CC(C)C)C(=O)N[C@@H](Cc1ccccc1)C(=O)N[C@@H](CO)C(=O)N[C@H](C(=O)N[C@@H](CCCCN)C(=O)N[C@@H](CO)C(=O)N[C@@H](CC(N)=O)C(=O)N[C@@H](Cc1c[nH]cn1)C(=O)N1CCC[C@H]1C(=O)NCC(=O)N[C@@H](CC(C)C)C(=O)N[C@@H](CC(C)C)C(=O)N[C@@H](CO)C(=O)N[C@@H](CCC(=O)O)C(=O)N[C@@H](CCCCN)C(=O)N[C@@H](C)C(=O)N[C@@H](C)C(=O)N[C@@H](CO)C(=O)N[C@@H](CCCCN)C(=O)N[C@H](C(=O)N[C@@H](CC(N)=O)C(=O)N[C@@H](CCC(=O)O)C(=O)N[C@H](C(=O)N[C@@H](CCSC)C(=O)N[C@@H](CC(C)C)C(=O)O)[C@@H](C)O)[C@@H](C)CC)[C@@H](C)CC)[C@@H](C)O)C(C)C (Palmitoyl-RGVMTLFSIKSNHPGLLSEKAASKINETML-OH) | 640 | Active |
| CCCC[C@H](NC(=O)[C@H](CCCNC(=N)N)NC(=O)[C@H](CCCNC(=N)N)NC(=O)[C@H](CC(N)=O)NC(=O)[C@@H]1CCCN1C(=O)[C@H](Cc1ccccc1)NC(=O)[C@H](Cc1c[nH]c2ccccc12)NC(=O)[C@@H](NC(=O)[C@H](CCCCN)NC(=O)[C@@H](NC(=O)[C@H](CCC(N)=O)NC(=O)[C@@H](N)CCCNC(=N)N)[C@@H](C)CC)[C@@H](C)CC)C(=O)N[C@@H](CCCCN)C(=O)N[C@@H](Cc1c[nH]c2ccccc12)C(=O)N[C@@H](CCCCN)C(=O)N[C@@H](CCCCN)C(=O)N[C@@H](CC(C)C)C(=O)N[C@H](C(=O)N[C@@H](Cc1ccc(O)cc1)C(=O)N[C@@H](C)C(=O)N[C@@H](Cc1c[nH]c2ccccc12)C(=O)N[C@@H](Cc1cnc[nH]1)C(=O)N[C@H](C(=O)N[C@@H](CO)C(=O)N[C@@H](Cc1ccccc1)C(=O)N[C@@H](CCCCN)C(=O)N[C@@H](C)C(=O)N[C@@H](CC(C)C)C(=O)O)[C@@H](C)O)[C@@H](C)O (H-RQIKIWFPNRR[Nle]KWKKLTYAWHTSFKAL-OH) | > 15000 | – |
| CCCCCCCCCCCCCCCC(=O)N[C@@H](CC(C)C)C(=O)N[C@H](C(=O)N[C@@H](Cc1ccc(O)cc1)C(=O)N[C@@H](C)C(=O)N[C@@H](Cc1ccc(C(=O)c2ccccc2)cc1)C(=O)N[C@@H](Cc1cnc[nH]1)C(=O)N[C@H](C(=O)N[C@@H](CO)C(=O)N[C@@H](Cc1ccccc1)C(=O)N[C@@H](CCCCN)C(=O)N[C@@H](C)C(=O)N[C@@H](CC(C)C)C(=O)N[C@H](CCSC(=O)CCCC[C@@H]1SC[C@@H]2NC(=O)N[C@@H]21)C(=O)O)[C@@H](C)O)[C@@H](C)O | > 15000 | – |
| Ac-LTYAWHTSFKAL-OH | > 10000 | – |
| CCCCCCCCCCCCCCCC(=O)N[C@H](C(=O)N[C@@H](Cc1ccccc1)C(=O)N[C@H](C(=O)N[C@@H](C)C(=O)N[C@@H](CC(=O)O)C(=O)N[C@@H](Cc1c[nH]c2ccccc12)C(=O)N[C@@H](CCCNC(=N)N)C(=O)N[C@@H](CC(N)=O)C(=O)N[C@@H](CO)C(=O)N[C@@H](CC(N)=O)C(=O)N[C@@H](CCCNC(=N)N)C(=O)N[C@@H](Cc1ccc(O)cc1)C(=O)O)C(C)C)[C@@H](C)O (Palmitoyl-TFVADWRNSNRY-OH) | – | Active |
| CCCCCCCCCCCCCCCC(=O)N[C@@H](CCCNC(=N)N)C(=O)NCC(=O)N[C@H](C(=O)N[C@@H](CCSC)C(=O)N[C@H](C(=O)N[C@@H](CC(C)C)C(=O)N[C@@H](Cc1ccccc1)C(=O)N[C@@H](CO)C(=O)N[C@H](C(=O)N[C@@H](CCCCN)C(=O)N[C@@H](CO)C(=O)N[C@@H](CC(N)=O)C(=O)N[C@@H](Cc1c[nH]cn1)C(=O)N1CCC[C@H]1C(=O)NCC(=O)N[C@@H](CC(C)C)C(=O)N[C@@H](CC(C)C)C(=O)N[C@@H](CO)C(=O)N[C@@H](CCC(=O)O)C(=O)N[C@@H](CCCCN)C(=O)N[C@@H](C)C(=O)O)[C@@H](C)CC)[C@@H](C)O)C(C)C (Palmitoyl-RGVMTLFSIKSNHPGLLSEKA-OH) | 500 | – |
